Results taken from ChEMBL document CHEMBL1127051, “Vanilloids. 1. Analogs of capsaicin with antinociceptive and antiinflammatory activity” (J Med Chem, 1993).

Tests used:
Rattus norvegicus [1] = assay: Percentage analgesia by rat hot plate test after oral administration at 300 mg/kg.; format: functional
Procedure, shortened: (§1)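 Rats fasted 18 h, prescreened on a 55 ± 0.5 °C hot plate (latency <12 s, else lowest <30 s) to set the 0 h value. Groups of 8 dosed orally in sesame oil (1 mL/200 g); latency read at 1.5, 3, 5 h (24 h if persisting). %analgesia = [(LT(t) − LT(0))/(60 − LT(0))]×100, taken at the time of maximal latency.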

[2] = Acute toxicity after intraperitoneal dose at 33 mg/kg in mice; format: organism-based; parameters: dose 33 mg/kg, route intraperitoneal; settings: mouse, in vivo, ip, read-out: Lethality
Procedure, shortened: (§2)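 Single intraperitoneal dose at the listed mg/kg; acute toxicity scored as % lethality = number of deaths / number of animals dosed, 7–10 animals per group.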

Mus musculus [3] = assay: Latency time measured by mouse hot plate test after subcutaneous administration at 200 mg/kg; format: functional; parameters: unit: s
Procedure, shortened: (§3)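 Male CF-1 mice, 8 per group, given test agent sc in 0.2 mL ethanol/Tween-80/saline (10/10/80); dose 0.68 mmol (200 mg/kg for capsaicin). Placed on copper surface held at 55 ± 0.5 °C. Paw-response latency (s) reported as group mean ± SD; pretest latency ~5 s.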

Mus musculus [4] = assay: Percentage inhibition in mouse by using Croton oil-inflamed mouse ear test (topical dosing).; format: functional; parameters: concentration or dose not given beside the values
Procedure, shortened: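 Male Cox ICR mice (25–35 g), 10 per group. Left ear given 25 μL of 1% compound in ethanol, repeated ~17 h later; 1 h after that, both ears given 25 μL 2% croton oil. After 4 h, 5 mm ear punches weighed. % inhibition = [(C − T1)/C]×100, using left-minus-right weight differences versus vehicle controls.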

Mus musculus [5] = assay: Latency time measured by mouse hot plate test after subcutaneous administration at 200 mg/kg in experiment 1; format: functional; procedure, shortened: as §3
Mus musculus [6] = assay: Latency time measured by mouse hot plate test after subcutaneous at 200 mg/kg in experiment 2; format: functional; procedure, shortened: as §3
Rattus norvegicus [7] = assay: Percentage analgesia by using rat hot plate test after oral administration at 300 mg/kg; format: functional; procedure, shortened: as §1
Mus musculus [8] = assay: Latency time measured by mouse hot plate test after subcutaneous administration at 200 mg/kg in experiment 3; format: functional; procedure, shortened: as §3
[9] = Acute toxicity after intraperitoneal dose at 4 mg/kg in mice; format: organism-based; parameters: dose 4 mg/kg, route intraperitoneal; settings: mouse, in vivo, ip, read-out: Lethality; procedure, shortened: as §2

| SMILES | Analgesia (Rattus norvegicus [1]) [%] | mortality [2] [%] | Latency (Mus musculus [3]) | Inhibition (Mus musculus [4]) [%] | Latency (Mus musculus [5]) | Latency (Mus musculus [6]) | Analgesia (Rattus norvegicus [7]) [%] | Latency (Mus musculus [8]) | mortality [9] [%] |
| --- | --- | --- | --- | --- | --- | --- | --- | --- | --- |
| C=CCCCCCCCCC(=O)NCc1ccc(O)c(OC)c1 | 8 | 50 | 55.5 | 65.7 |  |  |  |  |  |
| CCCCCCCCNC(=O)Cc1ccc(O)c(OC)c1 |  |  |  | 89.1 | 58.7 | >60 | 7 | 32.3 | 50 |
